Activity calls are given as the source filed them. The rule behind the calls is not given here.
Tests used:
T98 [1] = test: Antiproliferative activity against human T98 cells assessed as reduction in cell viability incubated for 5 days by PrestoBlue reagent based fluorescence assay; assay type: functional; conditions: T98, 120 h
Method in brief: (§1)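 Cells seeded in DMEM/10% FBS/2 mM L-glutamine (U87 1×10^3, T98 5×10^2 per well), allowed 48 h at 37 °C, then given fresh medium plus compound from 20× intermediate stocks; untreated wells had 0.1% v/v DMSO. After 5 d, PrestoBlue reading (ex 540, em 590 nm, 60–90 min). EC50 from 4-parameter logistic fit of values normalised to untreated cells, bottom fixed at zero.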

E21 [2] = test: Antiproliferative activity against human E21 cells assessed as reduction in cell survival incubated for 72 hrs by Hoechst staining based nuclei count assay
U-87 MG [3] = test: Antiproliferative activity against human U87 cells assessed as reduction in cell viability incubated for 5 days by PrestoBlue reagent based fluorescence assay; assay type: functional, U-87MG ATCC; conditions: 120 h; method in brief: as §1
T98 [4] = test: Antiproliferative activity against human T98 cells assessed as reduction in cell viability at 3 to 30 uM incubated for 5 days by PrestoBlue reagent based fluorescence assay; assay type: functional; conditions: dose 3-30 µM, time 5.0 day
Method in brief: (§2)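 U87 (1×10^3/well) and T98 (5×10^2/well) cells in DMEM with 10% FBS and 2 mM L-glutamine, grown 48 h at 37 °C, 5% CO2, then medium replaced. Compounds added from 20× intermediate dilutions at 3, 10 and 30 μM for 5 d, in triplicate; DMSO 0.1% v/v control. PrestoBlue 60–90 min, fluorescence ex 540/em 590 nm. Normalised to untreated cells; 4-parameter logistic fit, minimum constrained to zero.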

U-87 MG [5] = test: Antiproliferative activity against human U87 cells assessed as reduction in cell viability incubated at 3 to 30 uM for 5 days by PrestoBlue reagent based fluorescence assay; assay type: functional; conditions: U-87MG ATCC, dose 3-30 µM, time 5.0 day; method in brief: as §2
E21 [6] = test: Antiproliferative activity against human E21 cells assessed as phenotypic change at 1 to 5 uM incubated for 72 hrs in presence of INK128 by Hoechst 33342/ Alexa Fluor 488 staining based PCA analysis; assay type: functional, cell-based; conditions: dose 1-5 µM
Method in brief: (§3)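 Patient-derived glioma stem cells kept in laminin-coated DMEM/F12 with FGF, EGF, B27 and N2, plated at 500–1500 cells/well on laminin (10 μg mL−1). After overnight attachment, dosed in triplicate with 0.1% DMSO final, 72 h at 37 °C. Live MitoTracker DeepRed (final 300 nM, 30 min), formaldehyde fixation (final 4%), Cell Painting staining and imaging, CellProfiler features, PCA of phenotypic profiles.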

E57 [7] = test: Antiproliferative activity against human E57 cells assessed as phenotypic change at 1 to 2.5 uM incubated for 72 hrs in presence of INK128 by Hoechst 33342/ Alexa Fluor 488 staining based PCA analysis; conditions: dose 1-2.5 µM
E31 = test: Antiproliferative activity against human E31 cells assessed as phenotypic change at 1 to 5 uM incubated for 72 hrs in presence of INK128 by Hoechst 33342/ Alexa Fluor 488 staining based PCA analysis; assay type: functional, cell-based; conditions: dose 1-5 µM; method in brief: as §3
E21 [8] = test: Antiproliferative activity against human E21 cells assessed as reduction in cell viability at 0.01 to 10 uM incubated for 72 hrs by Hoechst staining based nuclei count assay; conditions: dose 0.01-10 µM
E57 [9] = test: Antiproliferative activity against human E57 cells assessed as reduction in cell viability at 0.01 to 10 uM incubated for 72 hrs by Hoechst staining based nuclei count assay; conditions: dose 0.01-10 µM

SMILES	EC50 (T98 [1]) [µM]	Activity (T98 [4])	other results
CNc1ncc2c(C#CCN3CCCCCC3)nn(CC3CCCC3)c2n1	4.6		
CN(C)C1CCN(CC#Cc2nn(C3CCCCC3)c3nc(NC(C)(C)C)ncc23)C1 (stereo not given)	2.54		Activity (E21 [2]): Dose-Dependent Effect; EC50 (U-87 MG [3]): 2.71 µM
CNc1ncc2c(C#CCN3CCCC(N(C)C)C3)nn(CC3CCCC3)c2n1 (racemic)	10.8		EC50 (U-87 MG [3]): 5 µM
CCOC(=O)N1CCN(CC#Cc2nn(CC3CCCC3)c3nc(NC)ncc23)CC1		Active	
CN(C)C1CCCN(CC#Cc2nn(CC3CCCCC3)c3nc(NC(C)(C)C)ncc23)C1 (stereo not given)		Active	Activity (U-87 MG [5]): Active
CN(C)C1CCCN(CC#Cc2nn(CC3CCCC3)c3nc(NC(C)(C)C)ncc23)C1 (stereo not given)	< 4		
CN(C)C1CCCN(CC#Cc2nn(CC3CCCC3)c3nc(NCc4ccccc4)ncc23)C1 (stereo not given)	< 4		
CCCNc1ncc2c(C#CCN3CCCC(N(C)C)C3)nn(CC3CCCC3)c2n1 (stereo not given)	< 4		
Cn1nnc2c(C(N)=O)ncn2c1=O			Activity (U-87 MG [5]): Active
CCC(CC)Nc1ncc2c(C#CCN3CCCC(N(C)C)C3)nn(CC3CCCC3)c2n1 (stereo not given)	< 4		Activity (E21 [2]): Dose-Dependent Effect
CCOC(=O)C1CCN(CC#Cc2nn(CC3CCCC3)c3nc(NC)ncc23)CC1		Active	
CN(C)C1CCCN(CC#Cc2nn(C3CCCC3)c3nc(NC(C)(C)C)ncc23)C1 (stereo not given)		Active	Activity (U-87 MG [5]): Active; Activity (E21 [2]): Dose-Dependent Effect
CN(C)C1CCCN(CC#Cc2nn(C3CCCCC3)c3nc(NC(C)(C)C)ncc23)C1 (stereo not given)		Active	Activity (U-87 MG [5]): Active
CNc1ncc2c(C#CCN3CCC(N(C)C)CC3)nn(CC3CCCC3)c2n1	14.8		EC50 (U-87 MG [3]): 15.9 µM
CN(C)C1CCN(CC#Cc2nn(C3CCCC3)c3nc(NCc4ccccc4)ncc23)C1 (stereo not given)	2		Activity (E21 [6]): Active; Activity (E57 [7]): Active; Activity (E31): Active; Activity (E21 [8]): Active; Activity (E57 [9]): Active
CNc1ncc2c(C#CCN3CCCC(N(C)C)C3)nn(C3CCCC3)c2n1 (stereo not given)		Active	
CNc1ncc2c(C#CCN3CCCC(N(C)C)C3)nn(CC3CCCCC3)c2n1 (stereo not given)		Active	
CNc1ncc2c(C#CCN3CCCC(N(C)C)C3)nn(C3CCCCC3)c2n1 (stereo not given)		Active	
CNc1ncc2c(C#CCN3CCC(NC(C)=O)CC3)nn(CC3CCCC3)c2n1		Active	
CC1CCN(CC#Cc2nn(CC3CCCC3)c3ncnc(N)c23)CC1	< 30		EC50 (U-87 MG [3]): < 30 µM

— ChEMBL document CHEMBL5329220, “Discovery of pyrazolopyrimidines that selectively inhibit CSF-1R kinase by iterative design, synthesis and screening against glioblastoma cells” (RSC Med Chem, 2023)
